Measured values as given in ChEMBL document CHEMBL1137561 (J Med Chem, 2007).

Legend:
[1] = tested on: Human immunodeficiency virus 1; assay: Antiviral activity against HIV1 NL43 in MT4 cells assessed as inhibition of viral induced cytopathic effect after 5 days by MTT method; conditions: Human immunodeficiency virus 1, NL43, MT4, 120 h
[2] = target: Human immunodeficiency virus type 1 reverse transcriptase (Human immunodeficiency virus 1, UniProt Q72547, Y188L); assay: Inhibition of HIV1 reverse transcriptase Y188L mutant
[3] = target: Human immunodeficiency virus type 1 reverse transcriptase (Human immunodeficiency virus 1, UniProt Q72547, V106A); assay: Inhibition of HIV1 reverse transcriptase V106A mutant
[4] = tested on: Human immunodeficiency virus 1; assay: Antiviral activity against HIV1 with reverse transcriptase Y188L mutation in MT4 cells assessed as inhibition of viral induced cytopathic effect by MTT method; format: functional, organism-based; conditions: Human immunodeficiency virus 1, MT4
In short: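 MT-4 cells infected with the HIV-1 NNRTI-resistant mutant strain. Viable cells scored at day 5 post-infection by the MTT tetrazolium colorimetric method. Values are means ± SD from at least two experiments.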

[5] = target: Human immunodeficiency virus type 1 reverse transcriptase (Human immunodeficiency virus 1, UniProt Q72547, V179D); assay: Inhibition of HIV1 reverse transcriptase V179D mutant
[6] = tested on: Human immunodeficiency virus 1; assay: Antiviral activity against HIV1 with reverse transcriptase K103N mutation in MT4 cells assessed as inhibition of viral induced cytopathic effect by MTT method; format: functional, organism-based; conditions: Human immunodeficiency virus 1, MT4
In short: (§1)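 MT-4 cells infected with the HIV-1 NNRTI-resistant mutant strain. Viable cells scored at day 5 post-infection by the MTT tetrazolium colorimetric method. […] Values are means ± SD from at least two experiments.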

[7] = target: Human immunodeficiency virus type 1 reverse transcriptase (Human immunodeficiency virus 1, UniProt Q72547, K103N); assay: Inhibition of HIV1 reverse transcriptase K103N mutant
[8] = Cytotoxicity against MT4 cells after 4 days by MTT method; format: cell-based; conditions: human
In short: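 Mock-infected (noninfected) MT-4 cells, run in parallel with the antiviral test. Viable cells read by the MTT tetrazolium colorimetric method. […] Means ± SD from at least two experiments. The top concentration was limited where compounds precipitated in the culture medium.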

[9] = tested on: Human immunodeficiency virus 1; assay: Antiviral activity against HIV1 with reverse transcriptase IRLL98 mutation in MT4 cells assessed as inhibition of viral induced cytopathic effect by MTT method; format: functional, organism-based; conditions: Human immunodeficiency virus 1, MT4
[10] = Inhibition of HIV1 reverse transcriptase Y1811 mutant; set-up: species or system Human immunodeficiency virus 1
In short: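 Recombinant HIV-1 RT Y181I mutant, purified to >95%, 10 min preincubation with inhibitor. Radioactive nucleotide incorporation into poly(rA)/oligo(dT) 10:1 was followed at varied nucleotide substrate levels, sampling every 2 min for initial velocities. Inhibitor spanned 0.2–5 Ki. Ki came from Lineweaver-Burk and Dixon plots. Means ± SD of at least three experiments.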

[11] = tested on: Human immunodeficiency virus 1; assay: Antiviral activity against HIV1 with reverse transcriptase Y181C mutation in MT4 cells assessed as inhibition of viral induced cytopathic effect by MTT method; format: functional, organism-based; conditions: Human immunodeficiency virus 1, MT4
In short: as §1

[12] = target: Human immunodeficiency virus type 1 reverse transcriptase (Human immunodeficiency virus 1, UniProt Q72547); assay: Inhibition of wild type HIV1 3B reverse transcriptase
[13] = Selectivity index, ratio of CC50 for MT4 cells to EC50 for HIV1 NL43 infected MT4 cells; format: functional
[14] = target: Human immunodeficiency virus type 1 reverse transcriptase (Human immunodeficiency virus 1, UniProt Q72547, L100I); assay: Inhibition of HIV1 reverse transcriptase L100I mutant
[15] = Resistance index, Ratio of EC50 for drug-resistant HIV1 with RT Y188L mutation in MT4 cells to EC50 for HIV1 NL43 in MT4 cells
[16] = Resistance index, Ratio of EC50 for drug-resistant HIV1 with RT Y181C mutation in MT4 cells to EC50 for HIV1 NL43 in MT4 cells
[17] = Resistance index, Ratio of EC50 for drug-resistant HIV1 with RT K103N mutation in MT4 cells to EC50 for HIV1 NL43 in MT4 cells
[18] = Resistance index, Ratio of EC50 for drug-resistant HIV1 with RT IRLL98 mutation in MT4 cells to EC50 for HIV1 NL43 in MT4 cells

Row | SMILES | EC50 [1] [nM] | Ki [2] [nM] | Ki [3] [nM] | EC50 [4] [nM] | Ki [5] [nM] | EC50 [6] [nM] | Ki [7] [nM] | CC50 at 96 h [8] [nM] | EC50 [9] [nM] | Ki [10] [nM] | EC50 [11] [nM] | Ki [12] [nM] | Ratio CC50/EC50 [13] | Ki [14] [nM] | Ratio EC50 [15] | Ratio EC50 [16] | Ratio EC50 [17] | Ratio EC50 [18]
1 | Cc1c(Cc2c(F)cccc2F)nc(N2CCOCC2)[nH]c1=O | 26 | > 20000 | 400 | > 10000 | 8300 | > 10000 | > 20000 | > 78000 | > 10000 | > 20000 | > 10000 | 50 | >3000 | 900 | – | – | – | –
2 | Cc1c(C(C)c2c(F)cccc2F)nc(N2CCC(C)CC2)[nH]c1=O (stereo unspecified) | 2 | – | – | 220 | – | 322 | – | 54000 | 300 | – | 10 | – | 27000 | – | 110 | 5 | 161 | 150
3 | Cc1c(C(C)c2c(F)cccc2F)nc(N2CCCC(C)C2)[nH]c1=O (stereo unspecified) | 3 | – | – | 120 | – | 193 | – | > 72000 | 200 | – | 14 | – | >24000 | – | 40 | 5 | 64 | 67
4 | Cc1c(C(C)c2c(F)cccc2F)nc(N2CCCCC2)[nH]c1=O (stereo unspecified) | 7 | 3500 | 20 | 390 | 10 | 520 | 600 | > 75000 | 60 | > 20000 | 70 | 70 | >10714 | 2000 | 56 | 10 | 74 | 9
5 | CCC(c1cc(=O)[nH]c(N(C)C)n1)c1c(F)cccc1F (stereo unspecified) | 2 | 5000 | 140 | > 10000 | 30 | 180 | 10000 | 73000 | 1600 | > 20000 | 430 | 100 | 36500 | 3300 | – | 215 | 90 | 800
6 | Cc1c(Cc2c(F)cccc2F)nc(N2CCSCC2)[nH]c1=O | 4 | > 20000 | 90 | > 10000 | 40000 | > 10000 | > 20000 | > 74000 | > 10000 | > 20000 | > 10000 | 150 | >18500 | 5000 | – | – | – | –
7 | Cc1c(Cc2c(F)cccc2F)nc(N(C)C(C)C)[nH]c1=O | 2 | – | – | 2300 | – | 1200 | – | 79000 | 80 | – | 30 | – | 39500 | – | 1150 | 15 | 600 | 40
8 | Cc1c(Cc2c(F)cccc2F)nc(N2CCN(c3ccccn3)CC2)[nH]c1=O | 12 | 490 | 10 | – | 10 | – | > 20000 | > 63000 | – | > 20000 | – | 50 | >5250 | > 20000 | – | – | – | –
9 | Cc1c(C(C)c2c(F)cccc2F)nc(N2CCOCC2)[nH]c1=O (stereo unspecified) | 2 | 5500 | 500 | 560 | > 20000 | 390 | 3300 | > 74000 | 50 | > 20000 | 90 | 3 | >37000 | 10000 | 280 | 45 | 195 | 25
10 | Cc1c(Cc2c(F)cccc2F)nc(N2CCCCC2)[nH]c1=O | 3 | – | – | 10000 | – | > 10000 | – | > 78000 | 820 | – | 140 | – | >26000 | – | 3333 | 47 | – | 273
11 | CCN(C)c1nc(Cc2c(F)cccc2F)c(C)c(=O)[nH]1 | 18 | – | – | 8000 | – | 4600 | – | > 85000 | 420 | – | 710 | – | >4722 | – | 444 | 39 | 256 | 23
12 | Cc1c(Cc2c(F)cccc2F)nc(N(C)C)[nH]c1=O | 5 | 11000 | 700 | > 10000 | 1600 | 2400 | 9000 | > 89000 | 500 | > 20000 | 1820 | 100 | >17800 | 10000 | – | 364 | 480 | 100
13 | COc1ccccc1N1CCN(c2nc(Cc3c(F)cccc3F)c(C)c(=O)[nH]2)CC1 | 218 | 25700 | 500 | – | 5000 | – | > 20000 | 37000 | – | > 20000 | – | 250 | 170 | 10000 | – | – | – | –
14 | O=c1cc(Cc2c(F)cccc2F)nc(N2CCCCC2)[nH]1 | 13 | > 20000 | 200 | 8000 | 5000 | > 10000 | > 20000 | > 82000 | 2200 | > 20000 | 710 | 2500 | >6308 | 10000 | 615 | 55 | – | 169
15 | CN1CCN(c2nc(Cc3c(F)cccc3F)cc(=O)[nH]2)CC1 | 6090 | > 20000 | > 40000 | – | > 40000 | – | > 20000 | > 78000 | – | > 20000 | – | 11200 | >13 | > 20000 | – | – | – | –
16 | CCCN(C)c1nc(Cc2c(F)cccc2F)c(C)c(=O)[nH]1 | 2 | > 20000 | 8 | 1600 | 200 | 750 | > 20000 | > 81000 | 55 | > 20000 | 39 | 100 | >40500 | 18000 | 800 | 19 | 375 | 27
17 | CCC(c1nc(N(C)C)[nH]c(=O)c1C)c1c(F)cccc1F (stereo unspecified) | 7 | > 20000 | > 40000 | 480 | > 40000 | 1830 | > 20000 | > 81000 | 1180 | > 20000 | 290 | 1000 | >11571 | > 20000 | 69 | 41 | 261 | 169
18 | Cc1c(Cc2c(F)cccc2F)nc(N(C)C2CCCCC2)[nH]c1=O | 9 | – | – | 6200 | – | 4400 | – | > 72000 | 2000 | – | 140 | – | >8000 | – | 689 | 16 | 489 | 222
